Data taken from ChEMBL document CHEMBL3525963, “Tissue distribution and elimination of [14C]apixaban in rats” (Drug Metab Dispos, 2011).

How the values were obtained:
Set-up in all cases: dose 5 mg/kg, dosed compound name [14C]-apixaban, route oral
Settings in all cases: in vivo
Rattus norvegicus [1] = assay: Biodistribution in fetal brain of pregnant Sprague-Dawley rat at 5 mg/kg, po administered as single dose measured after 48 hrs; type: ADME, organism-based
Method in brief: (§1)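 Quantitative whole-body autoradiography was run after a single 5 mg/kg (100 μCi/kg) oral gavage to fasted female or pregnant SD rats, one rat per time point. Carcasses were frozen in hexane/dry ice, and 40 µm sagittal sections were dried at −20°C for at least 48 h. Sections were exposed to a phosphor plate alongside [14C]glucose standards (0.001–6.5 µCi/g). Results are µg eq/g, with LLOQ 0.037 µg eq/g.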

Rattus norvegicus [2] = assay: Biodistribution in pregnant Sprague-Dawley rat bone marrow at 5 mg/kg, po administered as single dose measured after 4 hrs; type: ADME, organism-based
Rattus norvegicus [3] = assay: Biodistribution in pregnant Sprague-Dawley rat salivary gland at 5 mg/kg, po administered as single dose measured after 48 hrs; type: ADME, organism-based
Method in brief: (§2)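 Pregnant SD rats (270-319 g) were fasted overnight and given one oral gavage of 5 mg/kg (100 μCi/kg) in 0.5% Tween 80 in Labrafil. One rat was euthanized per time point (0.5, 1, 4, 8, 24, 48 h) and the carcass frozen. 40 µm sagittal sections were phosphor-imaged against [14C]glucose standards and results reported as µg eq/g; LLOQ 0.037 µg eq/g.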

Rattus norvegicus [4] = assay: Biodistribution in pregnant Sprague-Dawley rat kidney cortex at 5 mg/kg, po administered as single dose measured after 1 hr; type: ADME, organism-based
Rattus norvegicus [5] = assay: Biodistribution in female Sprague-Dawley rat pituitary gland at 5 mg/kg, po administered as single dose measured after 24 hrs; type: ADME, organism-based; method in brief: as §1
Rattus norvegicus [6] = assay: Biodistribution in pregnant Sprague-Dawley rat brown fat at 5 mg/kg, po administered as single dose measured after 0.5 hrs; type: ADME, organism-based, Brown adipose tissue
Rattus norvegicus [7] = assay: Biodistribution in male Sprague-Dawley rat pituitary gland at 5 mg/kg, po administered as single dose measured after 4 hrs; type: ADME, organism-based
Liver = assay: Biodistribution in pregnant Sprague-Dawley rat liver at 5 mg/kg, po administered as single dose measured after 0.5 hrs; type: ADME, organism-based
Method in brief: (§3)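 Fasted pregnant SD rats (n=6, 270-319 g) each received one oral gavage dose of [14C]apixaban, 5 mg/kg (100 μCi/kg), in 0.5% Tween 80/Labrafil. One rat was killed at each of 0.5, 1, 4, 8, 24 and 48 h. Carcasses were frozen in hexane/dry ice, cut into 40 µm sagittal sections, exposed to phosphor plates and quantified against [14C]glucose standards as µg eq/g. LLOQ was 0.037 µg eq/g.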

Muscle tissue = assay: Biodistribution in pregnant Sprague-Dawley rat muscle at 5 mg/kg, po administered as single dose measured after 48 hrs; type: ADME, organism-based; method in brief: as §2
Rattus norvegicus [8] = assay: Biodistribution in fetal blood of pregnant Sprague-Dawley rat at 5 mg/kg, po administered as single dose measured after 8 hrs; type: ADME, organism-based
Method in brief: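 Pregnant rats, 270-319 g and fasted overnight, received [14C]apixaban by oral gavage at 100 μCi/kg in 0.5% Tween 80/Labrafil. One dam per time point was euthanized and frozen in hexane/dry ice. Fetal tissue radioactivity was measured by QWBA on 40 µm sagittal sections calibrated with [14C]glucose standards. Values are in µg eq/g, with LLOQ 0.037 μg eq/g.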

Rattus norvegicus [9] = assay: Biodistribution in pregnant Sprague-Dawley rat salivary gland at 5 mg/kg, po administered as single dose measured after 1 hr; type: ADME, organism-based
Rattus norvegicus [10] = assay: Biodistribution in pregnant Sprague-Dawley rat brown fat at 5 mg/kg, po administered as single dose measured after 24 hrs; type: ADME, organism-based, Brown adipose tissue; method in brief: as §3
Rattus norvegicus [11] = assay: Biodistribution in male Sprague-Dawley rat pituitary gland at 5 mg/kg, po administered as single dose measured after 72 hrs; type: ADME, organism-based
Method in brief: (§4)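 Fasted male SD rats (225-252 g) each received one oral gavage dose of [14C]apixaban, 5 mg/kg (100 μCi/kg), in 0.5% Tween 80/Labrafil vehicle. One rat was killed per time point, from 0.5 to 168 h. Frozen carcasses were cut into 40 µm sagittal whole-body sections and read by QWBA phosphor imaging against [14C]glucose calibrants. Results are in µg apixaban eq/g; BLQ <0.037 µg eq/g.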

Adrenal gland [12] = assay: Biodistribution in female Sprague-Dawley rat adrenal gland at 5 mg/kg, po administered as single dose measured after 4 hrs; type: ADME, organism-based
Method in brief: (§5)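 [¹⁴C]Apixaban given by oral gavage at 5 mg/kg (100 μCi/kg) in 0.5% Tween 80 in Labrafil (1.0 mg/mL dosing solution) to rats fasted overnight through 4 h post-dose. One rat per time point; carcass frozen in hexane/dry ice. Quantitative whole-body autoradiography used 40 µm sagittal sections and a phosphor imaging plate calibrated with [¹⁴C]glucose standards (0.001–6.5 μCi/g). Read-out in µg eq apixaban/g; LLOQ 0.037 μg eq/g.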

Heart = assay: Biodistribution in pregnant Sprague-Dawley rat heart at 5 mg/kg, po administered as single dose measured after 4 hrs; type: ADME, organism-based
Rattus norvegicus [13] = assay: Biodistribution in male Sprague-Dawley rat salivary gland at 5 mg/kg, po administered as single dose measured after 8 hrs; type: ADME, organism-based
Rattus norvegicus [14] = assay: Biodistribution in pregnant Sprague-Dawley rat pituitary gland at 5 mg/kg, po administered as single dose measured after 48 hrs; type: ADME, organism-based; method in brief: as §2
Harderian gland = assay: Biodistribution in male Sprague-Dawley rat harderian gland at 5 mg/kg, po administered as single dose measured after 1 hr; type: ADME, organism-based; method in brief: as §5
Adrenal gland [15] = assay: Biodistribution in male Sprague-Dawley rat adrenal gland at 5 mg/kg, po administered as single dose measured after 72 hrs; type: ADME, organism-based; method in brief: as §4
Rattus norvegicus [16] = assay: Biodistribution in female Sprague-Dawley rat brown fat at 5 mg/kg, po administered as single dose measured after 4 hrs; type: ADME, organism-based, Brown adipose tissue
Method in brief: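 [14C]apixaban (20 μCi/mL in dosing solution) in 0.5% Tween 80 in Labrafil given by oral gavage to fasted female rats, 206-213 g, at 100 μCi/kg. One rat per time point was euthanized and snap-frozen. Sagittal 40 µm whole-body sections were read by QWBA phosphor imaging against [14C]glucose standards. Results are in µg eq apixaban/g, with LLOQ 0.037 μg eq/g.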

Lung = assay: Biodistribution in female Sprague-Dawley rat lung at 5 mg/kg, po administered as single dose measured after 24 hrs; type: ADME, organism-based; method in brief: as §1
Rattus norvegicus [17] = assay: Biodistribution in male Sprague-Dawley rat bone marrow at 5 mg/kg, po administered as single dose measured after 1 hr; type: ADME, organism-based
Method in brief: (§6)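 Fasted male rats, 225-252 g, received [14C]apixaban by single oral gavage at 100 μCi/kg in 0.5% Tween 80/Labrafil. One rat was killed per time point and the carcass frozen. Tissue radioactivity was quantified by QWBA (40 µm sagittal sections, phosphor plate, [14C]glucose calibration) as µg eq apixaban/g, with LLOQ 0.037 μg eq/g.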

Rattus norvegicus [18] = assay: Biodistribution in male Sprague-Dawley rat bone marrow at 5 mg/kg, po administered as single dose measured after 4 hrs; type: ADME, organism-based; method in brief: as §6
Rattus norvegicus [19] = assay: Biodistribution in fetal brain of pregnant Sprague-Dawley rat at 5 mg/kg, po administered as single dose measured after 1 hr; type: ADME, organism-based
Method in brief: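 Pregnant SD rats received a single oral gavage of [14C]apixaban at 5 mg/kg (100 μCi/kg; 1.0 mg/mL, 20 μCi/mL in 0.5% Tween 80/Labrafil) after fasting, one dam per time point. Frozen carcasses were cut into 40 µm sagittal sections and read by phosphor-imaging QWBA against [14C]glucose standards. Fetal tissue radioactivity is reported as µg eq/g, with LLOQ 0.037 µg eq/g.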

- Radiolabel recovery (Rattus norvegicus [1]): Not detected assumed BLQ
- Radiolabel recovery (Rattus norvegicus [2]): 0.46 ugequiv/g
- Radiolabel recovery (Rattus norvegicus [3]): Not detected assumed BLQ
- Radiolabel recovery (Rattus norvegicus [4]): 2.03 ugequiv/g
- Radiolabel recovery (Rattus norvegicus [5]): Not detected assumed BLQ
- Radiolabel recovery (Rattus norvegicus [6]): 1.08 ugequiv/g
- Radiolabel recovery (Rattus norvegicus [7]): 0.37 ugequiv/g
- Radiolabel recovery (Liver): 6.77 ugequiv/g
- Radiolabel recovery (Muscle tissue): Not detected assumed BLQ
- Radiolabel recovery (Rattus norvegicus [8]): 0.07 ugequiv/g
- Radiolabel recovery (Rattus norvegicus [9]): 0.95 ugequiv/g
- Radiolabel recovery (Rattus norvegicus [10]): Not detected assumed BLQ
- Radiolabel recovery (Rattus norvegicus [11]): Not detected assumed BLQ
- Radiolabel recovery (Adrenal gland [12]): 0.9 ugequiv/g
- Radiolabel recovery (Heart): 0.83 ugequiv/g
- Radiolabel recovery (Rattus norvegicus [13]): 0.13 ugequiv/g
- Radiolabel recovery (Harderian gland): 0.69 ugequiv/g
- Radiolabel recovery (Rattus norvegicus [16]): 0.61 ugequiv/g
- Radiolabel recovery (Rattus norvegicus [17]): 0.57 ugequiv/g
- Radiolabel recovery (Rattus norvegicus [18]): 0.32 ugequiv/g
- Radiolabel recovery (Rattus norvegicus [19]): 0.05 ugequiv/g
Structure (SMILES): COc1ccc(-n2nc(C(N)=O)c3c2C(=O)N(c2ccc(N4CCCC[14C]4=O)cc2)CC3)cc1
- Radiolabel recovery (Rattus norvegicus [14]): Not sampled as not visualised in autoradiograph
- Radiolabel recovery (Adrenal gland [15]): Not sampled as not visualised in autoradiograph
- Radiolabel recovery (Lung): Not sampled as not visualised in autoradiograph
